In ChEMBL document CHEMBL1127011, “Structure-activity relationship of glycine betaine analogs on osmotolerance of enteric bacteria” (1993):

Columns and labels:
Type in all cases: functional
Escherichia coli [1] = assay: Maximum NaCl molar concentration that showed 50% bacterial growth in Escherichia coli ATCC 25922 at MM+0.1 mmol Choline
How it was run: (§1)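 Single colony from MacConkey agar subcultured overnight in minimal medium at 37 °C. Inoculum: 1:200 dilution of 0.5 McFarland standard (~5 × 10^5 cfu/mL final) into minimal medium with NaCl 0.1–1 M in 0.1 M steps. Test compound 0.1 mM, alone or with GB or Chol 0.1 mM. OD600 read at 48 h. Endpoint is highest NaCl giving ≥50% growth versus full-growth tubes. Mean of three ±SD.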

Escherichia coli [2] = assay: Maximum NaCl molar concentration that showed 50% bacterial growth in Escherichia coli K10 at minimum media (MM); how it was run: as §1
Escherichia coli [3] = assay: Maximum NaCl molar concentration that showed 50% bacterial growth in Escherichia coli ATCC 25922 at minimum media (MM); how it was run: as §1
Escherichia coli [4] = assay: Maximum NaCl molar concentration that showed 50% bacterial growth in Escherichia coli ATCC 25922 at MM+0.1 mmol GB (Glycine Betaine); how it was run: as §1
Escherichia coli [5] = assay: Maximum NaCl molar concentration that showed 50% bacterial growth in Escherichia coli K10 at MM+0.1 mmol Choline; how it was run: as §1
Escherichia coli [6] = assay: Maximum NaCl molar concentration that showed 50% bacterial growth in Escherichia coli 31 at MM+0.1 mmol Choline; how it was run: as §1
Escherichia coli [7] = assay: Maximum NaCl molar concentration that showed 50% bacterial growth in Escherichia coli K10 at MM+0.1 mmol GB (Glycine Betaine); how it was run: as §1
Escherichia coli [8] = assay: Maximum NaCl molar concentration that showed 50% bacterial growth in Escherichia coli 31 at minimum media (MM); how it was run: as §1
Escherichia coli [9] = assay: Maximum NaCl molar concentration that showed 50% bacterial growth in Escherichia coli 31 at MM+0.1 mmol GB (Glycine Betaine); how it was run: as §1

Structure (SMILES) | Max salt tolerance (Escherichia coli [1]) | Max salt tolerance (Escherichia coli [2]) | Max salt tolerance (Escherichia coli [3]) | Max salt tolerance (Escherichia coli [4]) | Max salt tolerance (Escherichia coli [5]) | Max salt tolerance (Escherichia coli [6]) | Max salt tolerance (Escherichia coli [7]) | Max salt tolerance (Escherichia coli [8]) | Max salt tolerance (Escherichia coli [9])
C[N+](C)(C)CC(=O)[N-]S(=O)(=O)c1ccc(NC(=O)CCl)cc1 | 0.8 | 0.3 | 0.1 | 0.86 | 0.8 | 0.8 | 0.86 | 0.63 | 0.9
C[N+](C)(C)CC(=O)Nc1ccc(S(N)(=O)=O)cc1.[Cl-] | 0.8 | 0.56 | 0.5 | 0.83 | 0.86 | 0.9 | 0.9 | 0.73 | 0.9
C[N+](C)(C)CS(=O)(=O)[O-] | 0.33 | 0.83 | 0.27 | 0.86 | 0.9 | 0.9 | 0.93 | 0.83 | 0.9
CCC(=O)Nc1ccc(S(=O)(=O)[N-]C(=O)C[N+](C)(C)C)cc1 | 0.8 | 0.57 | 0.4 | 0.86 | 0.83 | 0.8 | 0.9 | 0.7 | 0.9
C[N+](C)(C)CC(=O)Nc1ccc(S(=O)(=O)NC(=O)C[N+](C)(C)C)cc1.[Cl-].[Cl-] | 0.8 | 0.56 | 0.5 | 0.83 | 0.86 | 0.9 | 0.9 | 0.73 | 0.9
C[N+](C)(C)CC(=O)NS(=O)(=O)c1ccc(N)cc1.[Cl-] | 0.8 | 0.56 | 0.5 | 0.83 | 0.86 | 0.9 | 0.9 | 0.73 | 0.9
C[N+](C)(C)CP(=O)([O-])O [HYDROGEN (TRIMETHYLAMMONIO)METHYLPHOSPHONATE] | 0.77 | 0.4 | 0.33 | 0.8 | 0.77 | 0.83 | 0.87 | 0.6 | 0.9
C[N+]1(CS(=O)(=O)[O-])CCCC1 | 0.2 | 0.5 | 0.13 | 0.87 | 0.6 | 0.86 | 0.97 | 0.7 | 0.93
Br.C[N+](C)(C)CC(=O)[N-]S(=O)(=O)c1ccc(NC(=O)CBr)cc1 | 0.8 | 0.3 | 0.1 | 0.86 | 0.8 | 0.8 | 0.86 | 0.63 | 0.9
C[N+](C)(C)CC(=O)[N-]S(=O)(=O)c1ccc(NC(=O)CI)cc1 | 0.8 | 0.3 | 0.1 | 0.86 | 0.8 | 0.8 | 0.86 | 0.63 | 0.9
C[N+]1(CS(=O)(=O)[O-])CCOCC1 | 0.23 | 0.63 | 0.2 | 0.83 | 0.87 | 0.9 | 0.97 | 0.77 | 0.97
CC(=O)Nc1ccc(S(=O)(=O)[N-]C(=O)C[N+](C)(C)C)cc1 | 0.8 | 0.57 | 0.4 | 0.86 | 0.83 | 0.8 | 0.9 | 0.7 | 0.9
C[N+](C)(C)CC(=O)[N-]S(=O)(=O)c1ccccc1 | 0.8 | 0.56 | 0.5 | 0.83 | 0.86 | 0.9 | 0.9 | 0.73 | 0.9
C[N+]1(CS(=O)(=O)[O-])CCCCC1 | 0.2 | 0.35 | 0.13 | 0.86 | 0.5 | 0.88 | 0.9 | 0.43 | 0.93
